Screening results deposited in PubChem BioAssay by several laboratories.
L major viab – reduces viability of Leishmania major promastigotes. resazurin fluorescence viability. inhibition, % at 10 µM. 200,000 compounds, 9% hits; in the data active = inhibition above about 50%;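 also: promastigotes grown with compound for 44 hours at 28 °C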
Mdm2 MdmX PPI – disrupts the human Mdm2-MdmX interaction | inhibition, % at 8 µM | O15151+Q00987 | SaOS-2 split-luciferase Mdm2/MdmX complementation, luminescence | 330,000 compounds, 3% hits;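 active = inhibition of at least 50% at 8 µM in the primary screen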
Target sequence (O15151 whole entry, looked up): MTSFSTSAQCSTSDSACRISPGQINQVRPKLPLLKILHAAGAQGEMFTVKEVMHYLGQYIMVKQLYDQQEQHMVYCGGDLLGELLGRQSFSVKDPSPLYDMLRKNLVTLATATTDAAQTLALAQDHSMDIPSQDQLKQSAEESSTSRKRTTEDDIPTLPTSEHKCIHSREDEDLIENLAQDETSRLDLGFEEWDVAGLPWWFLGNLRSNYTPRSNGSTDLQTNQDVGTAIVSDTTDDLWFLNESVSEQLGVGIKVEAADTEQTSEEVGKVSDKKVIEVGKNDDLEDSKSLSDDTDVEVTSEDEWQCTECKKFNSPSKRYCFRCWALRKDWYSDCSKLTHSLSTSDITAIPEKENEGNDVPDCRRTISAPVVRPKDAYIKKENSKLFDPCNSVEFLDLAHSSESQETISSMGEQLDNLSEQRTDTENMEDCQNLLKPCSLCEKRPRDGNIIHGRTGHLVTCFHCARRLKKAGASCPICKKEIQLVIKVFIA
Target sequence (Q00987 whole entry, looked up): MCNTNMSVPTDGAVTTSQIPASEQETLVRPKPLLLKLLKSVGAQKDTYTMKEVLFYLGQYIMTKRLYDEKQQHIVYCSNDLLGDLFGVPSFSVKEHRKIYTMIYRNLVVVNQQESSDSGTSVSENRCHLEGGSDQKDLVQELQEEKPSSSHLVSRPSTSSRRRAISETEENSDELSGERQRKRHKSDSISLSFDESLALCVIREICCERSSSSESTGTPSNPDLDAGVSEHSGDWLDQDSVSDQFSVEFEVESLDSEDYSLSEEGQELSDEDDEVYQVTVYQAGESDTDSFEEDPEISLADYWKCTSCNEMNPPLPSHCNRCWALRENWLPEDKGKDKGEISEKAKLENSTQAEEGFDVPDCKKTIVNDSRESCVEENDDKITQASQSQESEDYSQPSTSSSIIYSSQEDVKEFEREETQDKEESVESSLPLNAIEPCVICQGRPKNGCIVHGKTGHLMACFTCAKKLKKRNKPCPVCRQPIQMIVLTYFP
Beta apoptosis – blocks beta cell apoptosis | INS-1E cytokine-induced death, ATP luminescence, 48 h; percent of positive-control rescue, neutral wells zero | protection from apoptosis, % (concentration not given with the values) | 300,000 compounds, 0.8% hits;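 active = Every replicate reaches about 75%, or at least half do and their mean reaches it too, limit read from the data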;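 also: 0% = cytokine-treated negative control wells and 100% = positive control rescue; higher means more ATP so stronger rescue from cytokine killing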
CSC inhib – blocks cancer stem cells; AID 2717; 300,000 compounds, 1.1% hits; cancer stem cell-like cells viability, luminescence; inhibition, % at 7.5 µM; in the data active = inhibition above about 75%; tested in HMLE shEcad cells
T cruzi inh – T. cruzi replication inhibition | T. cruzi beta-gal in NIH3T3, luminescence, 90 h | inhibition, % (concentration not given with the values) | 300,000 compounds, 1.4% hits | AID 1885;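 active = mean inhibition across valid replicates above about 55%, limit read from the data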;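 also: signal also drops with host cell toxicity which is not excluded here; 0% = plate median of DMSO wells and 100% = zero luminescence signal; higher percent means less beta-gal luminescence so fewer parasites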
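Read-out: Parasite load inhibition, % | Test system: Mouse NIH/3T3 fibroblasts infected with β-gal-expressing T. cruzi Tulahuen C4 | Amount: 5,000 cells/well | Medium: DMEM, 2% fetal bovine serum | Signal: GalScreen β-gal luminescence, detergent lysis, 60 min | Timing: 3 h attach, ≥90 h co-culture | Also added: Tulahuen C4 trypomastigotes, 5000/well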
SKKanGAS inh – blocks kanamycin growth of S. pyogenes SKKanGAS strain. BacTiter-Glo, 6 h. inhibition, % at 7.5 µM. 300,000 compounds, 1.3% hits;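 active = mean replicate score, as percent of positive control median, at least 50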;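 also: strain carries kanamycin resistance gene driven by streptokinase promoter and grows in 40 µg/ml kanamycin; loss of luminescence reflects streptokinase promoter inhibition or plain growth inhibition; 0% = median of DMSO wells and 100% = positive control at its reference dose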
* hit, by the source's call; ? = inconclusive; · = no result given. Hits are enriched below; roughly 9.4% of the tested compounds scored in any of these assays.

SMILES	L major viab	Mdm2 MdmX PPI	Beta apoptosis	CSC inhib	T cruzi inh	SKKanGAS inh
O=C(Nc1ccncc1)c1cccs1	59*	34	0	-14	·	·
COc1cccc(-c2ncc3ccccc3c2COC(=O)N(C)C)c1	·	3	3	-7	·	·
O=C(NCCCN1CCOCC1)c1cc(-c2ccc(Br)cc2)on1	94*	16	5	-29	1	-4
CC(OC(=O)c1cccc(S(=O)(=O)N2CCN(C)CC2)c1)C(=O)Nc1ccc(C(N)=O)cc1 (stereo not given)	·	24	2	-16	·	·
Nc1ccccc1C(=O)N/N=C1\C2CN3CCN(C2)CC1(c1ccccc1)C3	22	7	-8	16	-4	1
CC(CC(=O)NNC(=O)c1cccc(Cl)c1)c1ccccc1 (stereo not given)	·	24	-1	·	-6	2
O=C(C1=C[C@H](c2ccc3c(c2)OCO3)C[C@H](OCc2ccc(CO)cc2)O1)N1CCCCCCC1	61*	-4	-1	4	19	6
COc1ccc(C2C(C(=O)c3ccccc3)=C(C)Nc3nc4ccccc4n32)cc1OC (stereo not given)	22	17	·	-1	?	13
O=C1C=C(c2ccc3c(c2)oc2ccccc23)C[C@@H](c2ccc(Cl)cc2)C1	·	29	0	-9	·	·
Cc1cc(C)nc(N2CCCC(CCC(=O)NCc3ccc(F)c(F)c3)C2)n1 (stereo not given)	0	21	-2	7	7	-5
COc1ccc(NC(C)=O)cc1NS(=O)(=O)c1ccc2c(c1)OCCO2	·	16	-2	-9	·	·
O=C1CSC(=S)N1c1cccnc1	-6	33	-10	3	-1	1
CC1CC(C)CN(CCCNC(=O)Cn2ncn3cccc3c2=O)C1 (stereo not given)	-4	-1	-1	-3	3	-1
COc1ccc(N2CCN(S(=O)(=O)c3c(C)nc4scc(C)n4c3=O)CC2)cc1	·	17	5	-2	4	8
Cc1nc2c(-c3ccc(F)cc3)c(C)nn2c(C)c1CCC(=O)NC(C)CCc1ccco1 (stereo not given)	100*	26	5	13	27	4
Cc1cc2oc(=O)cc(CN(C)Cc3ccccc3Cl)c2cc1C	·	-12	-4	17	46	62*
CCOC(=O)Cn1nc(-c2ccccc2)c2ccccc2c1=O	-5	-3	2	-2	4	9
COc1ccccc1COCC(O)CN(Cc1ccco1)Cc1ccccc1O (stereo not given)	82*	20	-4	7	-11	2
COc1ccccc1NS(=O)(=O)c1cc(NC(=O)c2ccccc2F)ccc1N1CCOCC1	40	7	21	8	26	6
C=CCN(CC=C)CCOc1cccc(Oc2ccccc2)c1	97*	16	-1	25	9	12
O=C(O)C1=C[C@@H](c2ccc(Br)cc2)C[C@@H](OCc2ccc(CO)cc2)O1	-12	9	4	18	-7	-1
CC(Sc1ccccc1)C(=O)N1CCN(S(=O)(=O)c2ccccc2C(F)(F)F)CC1 (stereo not given)	·	-5	0	-14	11	-7
COc1ccc2c(c1)c(CC(=O)Nc1cc(C)ccc1C)c(C)n2C(=O)c1ccc(Cl)cc1	9	18	4	9	60*	21
CN(Cc1ccccc1)C(=O)c1cc2ccccc2o1	-2	9	-12	-2	-7	-3
CCOC(=O)N1CCN(CCC(=O)Nc2cccc(Br)c2)CC1	89*	4	2	-5	0	-2
SMILES	L major viab	Mdm2 MdmX PPI	Beta apoptosis	CSC inhib	T cruzi inh	SKKanGAS inh
CC1CC(C)CN(C(=O)c2cccc(S(=O)(=O)N(C)c3ccccc3)c2)C1 (stereo not given)	·	14	·	·	·	·
Cc1ccc(NC(=O)c2n[nH]c(=O)c3ccccc23)cc1S(=O)(=O)N1CCOCC1	·	7	·	·	·	·
CCc1ccc(NC(=S)NC2CC3CCC(C2)N3Cc2ccco2)cc1 (stereo not given)	94*	16	-3	-21	13	-4
Cc1ccc(Cc2c(C)nc3nc(SCC(=O)NCCCN4CCCCC4)nn3c2C)cc1	·	10	-5	-1	0	6
O=C(Cn1cnc([N+](=O)[O-])n1)N/N=C/c1cccc(Cl)c1	63*	-27	-4	-8	49	0
CCOC(=O)C(=NCCCN(C)C)NNc1ccc(Br)cc1	67*	2	4	18	-20	-10
COC(=O)/C(=C\c1cc(OC)c(OC)c(OC)c1)c1nc2ccccc2[nH]1	99*	8	-6	12	5	1
